We go through one compound from ChEMBL document CHEMBL2146427, “Protective effects of hyperoside against carbon tetrachloride-induced liver damage in mice” (2011).

The test system of assay [1] is Mus musculus. Description: Hepatoprotective activity against CCL4-induced liver damage in ICR mouse assessed as […] level per gram of liver at 50 mg/kg, ip dosed 30 mins before and 2 hrs post CCL4 challenge and measured 24 hrs post CCL4 challenge (reference value: 4.8 +/- 0.3 umol/g liver). The conditions noted are these: route intraperitoneal. In kind it is functional.

The subject of assay [2] is Mus musculus. Description: Hepatoprotective activity against CCL4-induced liver damage in ICR mouse assessed as reduction in CCL-induced COX2 protein expression at 100 mg/kg, ip dosed 30 mins before and 2 hrs post CCL4 challenge and measured 24 hrs post CCL4 challenge by Western blot. In kind it is functional, organism-based. More on the design: dose 100 mg/kg.
The test system of assay [3] is Mus musculus. Kind of assay: Hepatoprotective activity against CCL4-induced liver damage in ICR mouse assessed as reduction in centrizonal necrosis at 100 mg/kg, ip dosed 30 mins before and 2 hrs post CCL4 challenge and measured 24 hrs post CCL4 challenge by hematoxylin-eosin staining based method. In kind it is functional, organism-based. More on the design: dose 100 mg/kg. An outline of the steps:
(§1)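 Left liver lobe fixed in 10% neutral-buffered formalin, paraffin-embedded, cut at 5 μm and stained with H&E. Scored blind for portal inflammation, hepatocellular necrosis and inflammatory infiltration across 100 random nonconsecutive fields. Male ICR mice; CCl4 20 μL/kg ip in olive oil; tissue taken at 24 h.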

For assay [4], the system named is Mus musculus. Kind of assay: Hepatoprotective activity against CCL4-induced liver damage in ICR mouse assessed as serum ALT level at 200 mg/kg, ip dosed 30 mins before and 2 hrs post CCL4 challenge and measured 24 hrs post CCL4 challenge (reference value: 10229 +/- 918 U/L). In kind it is functional. Particulars: route intraperitoneal.
In assay [5] the test system is Mus musculus. Description: Hepatoprotective activity against CCL4-induced liver damage in ICR mouse assessed as serum ALT level at 100 mg/kg, ip dosed 30 mins before and 2 hrs post CCL4 challenge and measured 24 hrs post CCL4 challenge (reference value: 10229 +/- 918 U/L). The conditions noted are these: route intraperitoneal. In kind it is functional.
The test system of assay [6] is Mus musculus. Description: Hepatoprotective activity against CCL4-induced liver damage in ICR mouse assessed as augmentation of CCL-induced HO-1 mRNA expression at 100 mg/kg, ip dosed 30 mins before and 2 hrs post CCL4 challenge and measured 24 hrs post CCL4 challenge by RT-PCR. In kind it is functional, organism-based. Set-up: dose 100 mg/kg. An outline of the steps:
(§2)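 Liver total RNA (Chomczynski–Sacchi), oligo(dT) primed reverse transcription, then PCR with 10 μM primers. Cycling was 94/56/72 °C, 30 s each, for 35 cycles (COX-2) or 30 cycles (HO-1), and 94/60/72 °C for 35 cycles (iNOS), with β-actin at 25 cycles. Products were run on 1.5% agarose and stained with ethidium bromide. Male ICR mice, 10 per group, fasted 16 h.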

Assay [7] has as its system Mus musculus. Description: Hepatoprotective activity against CCL4-induced liver damage in ICR mouse assessed as […] level per mg protein at 200 mg/kg, ip dosed 30 mins before and 2 hrs post CCL4 challenge and measured 24 hrs post CCL4 challenge by TBARS detection based spectrophotometry (reference value: 3.2 +/- 0.5 nmol/mg protein). In kind it is functional. The conditions noted are these: route intraperitoneal.

Assay [8] concerns Mus musculus. Description: Hepatoprotective activity against CCL4-induced liver damage in ICR mouse assessed as serum AST level at 200 mg/kg, ip dosed 30 mins before and 2 hrs post CCL4 challenge and measured 24 hrs post CCL4 challenge (reference value: 7518 +/- 426 U/L). In kind it is functional. Particulars: route intraperitoneal.
In assay [9] the test system is Mus musculus. Description: Hepatoprotective activity against CCL4-induced liver damage in ICR mouse assessed as serum AST level at 100 mg/kg, ip dosed 30 mins before and 2 hrs post CCL4 challenge and measured 24 hrs post CCL4 challenge (reference value: 7518 +/- 426 U/L). In kind it is functional. The conditions noted are these: route intraperitoneal.
Assay [10] has as its system Mus musculus. Kind of assay: Hepatoprotective activity against CCL4-induced liver damage in ICR mouse assessed as serum AST level at 50 mg/kg, ip dosed 30 mins before and 2 hrs post CCL4 challenge and measured 24 hrs post CCL4 challenge (reference value: 7518 +/- 426 U/L). In kind it is functional. The conditions noted are these: route intraperitoneal.
The subject of assay [11] is Mus musculus. Description: Hepatoprotective activity against CCL4-induced liver damage in ICR mouse assessed as augmentation of CCL-induced HO-1 protein expression at 100 mg/kg, ip dosed 30 mins before and 2 hrs post CCL4 challenge and measured 24 hrs post CCL4 challenge by Western blot. In kind it is functional, organism-based. More on the design: dose 100 mg/kg. (In western blotting, separated proteins are transferred to a membrane and probed.)

In assay [12] the test system is Mus musculus. Description: Hepatoprotective activity against CCL4-induced liver damage in ICR mouse assessed as reduction in CCL-induced COX2 mRNA expression at 100 mg/kg, ip dosed 30 mins before and 2 hrs post CCL4 challenge and measured 24 hrs post CCL4 challenge by RT-PCR. In kind it is functional, organism-based. More on the design: dose 100 mg/kg. The method, boiled down: as §2

The test system of assay [13] is Mus musculus. Description: Hepatoprotective activity against CCL4-induced liver damage in ICR mouse assessed as reduction in Kupffer cell hyperplasia at 100 mg/kg, ip dosed 30 mins before and 2 hrs post CCL4 challenge and measured 24 hrs post CCL4 challenge by hematoxylin-eosin staining based method. In kind it is functional, organism-based. Set-up: dose 100 mg/kg. An outline of the steps:
as §1

For assay [14], the system named is Mus musculus. Kind of assay: Hepatoprotective activity against CCL4-induced liver damage in ICR mouse assessed as […] level per gram of liver at 200 mg/kg, ip dosed 30 mins before and 2 hrs post CCL4 challenge and measured 24 hrs post CCL4 challenge (reference value: 4.8 +/- 0.3 umol/g liver). In kind it is functional. The conditions noted are these: route intraperitoneal.

For assay [15], the system named is Mus musculus. Kind of assay: Hepatoprotective activity against CCL4-induced liver damage in ICR mouse assessed as […] level per mg protein at 100 mg/kg, ip dosed 30 mins before and 2 hrs post CCL4 challenge and measured 24 hrs post CCL4 challenge by TBARS detection based spectrophotometry (reference value: 3.2 +/- 0.5 nmol/mg protein). Particulars: route intraperitoneal. In kind it is functional.

The subject of assay [16] is Mus musculus. Description: Hepatoprotective activity against CCL4-induced liver damage in ICR mouse assessed as reduction in CCL-induced TNFalpha production at 100 mg/kg, ip dosed 30 mins before and 2 hrs post CCL4 challenge and measured 24 hrs post CCL4 challenge by ELISA. In kind it is functional, organism-based. More on the design: dose 100 mg/kg. The method, boiled down:
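Serum TNF-α measured by commercial ELISA on abdominal aortic blood drawn 24 h after ip CCl4 (20 μL/kg in olive oil). Male ICR mice, 10 per group, fasted 16 h; saline vehicle ip; mean ± SEM.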
(An ELISA detects its analyte on a solid surface through an enzyme-linked reagent.)

The test system of assay [17] is Mus musculus. Kind of assay: Hepatoprotective activity against CCL4-induced liver damage in ICR mouse assessed as reduction in CCL-induced iNOS mRNA expression at 100 mg/kg, ip dosed 30 mins before and 2 hrs post CCL4 challenge and measured 24 hrs post CCL4 challenge by RT-PCR. In kind it is functional, organism-based. More on the design: dose 100 mg/kg. An outline of the steps:
as §2

Assay [18] relates to Mus musculus. Description: Hepatoprotective activity against CCL4-induced liver damage in ICR mouse assessed as reduction in portal inflammation at 100 mg/kg, ip dosed 30 mins before and 2 hrs post CCL4 challenge and measured 24 hrs post CCL4 challenge by hematoxylin-eosin staining based method. In kind it is functional, organism-based. More on the design: dose 100 mg/kg. The method, boiled down:
as §1

In assay [19] the test system is Mus musculus. Kind of assay: Hepatoprotective activity against CCL4-induced liver damage in ICR mouse assessed as liver MDA level per mg protein at 50 mg/kg, ip dosed 30 mins before and 2 hrs post CCL4 challenge and measured 24 hrs post CCL4 challenge by TBARS detection based spectrophotometry (reference value: 3.2 +/- 0.5 nmol/mg protein). Particulars: route intraperitoneal.

Assay [20] has as its system Mus musculus. Kind of assay: Hepatoprotective activity against CCL4-induced liver damage in ICR mouse assessed as reduction in CCL-induced iNOS protein expression at 100 mg/kg, ip dosed 30 mins before and 2 hrs post CCL4 challenge and measured 24 hrs post CCL4 challenge by Western blot. Set-up: dose 100 mg/kg. In kind it is functional, organism-based.
The test system of assay [21] is Mus musculus. Description: Hepatoprotective activity against CCL4-induced liver damage in ICR mouse assessed as increase in CCL-induced nuclear Nrf2 protein level at 100 mg/kg, ip dosed 30 mins before and 2 hrs post CCL4 challenge and measured 24 hrs post CCL4 challenge by Western blot. In kind it is functional, organism-based. Set-up: dose 100 mg/kg. The method, boiled down:
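Nuclear proteins were extracted from fresh liver with NE-PER, and 15 μg per lane was immunoblotted: nitrocellulose, 1 h milk block, primary antibody overnight at 4 °C, ECL, densitometry. Male ICR mice (25–30 g), 10 per group, fasted 16 h; CCl4 20 μL/kg ip in olive oil; sampled 24 h later.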

The subject of assay [22] is Mus musculus. Kind of assay: Hepatoprotective activity against CCL4-induced liver damage in ICR mouse assessed as serum ALT level at 50 mg/kg, ip dosed 30 mins before and 2 hrs post CCL4 challenge and measured 24 hrs post CCL4 challenge (reference value: 10229 +/- 918 U/L). In kind it is functional. Particulars: route intraperitoneal.
In assay [23] the test system is Mus musculus. Kind of assay: Hepatoprotective activity against CCL4-induced liver damage in ICR mouse assessed as […] level per gram of liver at 100 mg/kg, ip dosed 30 mins before and 2 hrs post CCL4 challenge and measured 24 hrs post CCL4 challenge (reference value: 4.8 +/- 0.3 umol/g liver). The conditions noted are these: route intraperitoneal. In kind it is functional.

The source made the active and inactive calls. No cut-off for these calls is given here.

Consider `O=c1c(O[C@@H]2O[C@H](CO)[C@H](O)[C@H](O)[C@H]2O)c(-c2ccc(O)c(O)c2)oc2cc(O)cc(O)c12` [HYPEROSIDE], for which the Activity worked out at 6.1 µmol in the assay with Mus musculus [1]; 7055 U/L in the assay on Mus musculus [4]; 7134 U/L in the assay with Mus musculus [5]; 1.4 nmol in the assay on Mus musculus [7]; 5382 U/L with Mus musculus [8]; 5488 U/L with Mus musculus [9]. Besides, the Activity in the assay with Mus musculus [10] worked out at 6820 U/L; with Mus musculus [14], 6 µmol; in the assay on Mus musculus [15], 1.5 nmol; with Mus musculus [19], 2.4 nmol; in the assay on Mus musculus [22], 10740 U/L; with Mus musculus [23], 5.2 µmol. In addition, the outcome with Mus musculus [2], in the assay with Mus musculus [3], with Mus musculus [6], in the assay on Mus musculus [11], with Mus musculus [12] and with Mus musculus [13] was Active. The outcome in the assay with Mus musculus [16], with Mus musculus [17], with Mus musculus [18], in the assay with Mus musculus [20] and with Mus musculus [21] was Active.
